Where two headings read alike, the source gives them in different places.
How the values were obtained:
Type in all cases: cell-based
[1] = test system: mouse breast cancer (4T1) cells; test: MTT cytotoxicity assay, 4T1 cells
[2] = test system: Plasmodium falciparum chloroquine-resistant (W2) strain; test: Antiplasmodial assay
In short: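 Asexual erythrocytic-stage P. falciparum W2 was kept in continuous in vitro culture. It was tested by modified semiautomated microdilution for inhibition of [G-3H]hypoxanthine incorporation. Cells were harvested onto glass-fibre filters and counted by liquid scintillation as cpm per well at each drug concentration, expressed as % of untreated controls. IC50 was taken from nonlinear regression of the dose-response curve.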

[3] = test system: Plasmodium falciparum chloroquine-sensitive (D6) strain; test: Antiplasmodial assay; conditions: for IC50: Plasmodium falciparum
[4] = test system: human larynx carcinoma (HEp2) cells; test: MTT cytotoxicity assay, HEp2 cells
[5] = Mus musculus, 4T1, 48 h, read-out: IC50 4T1, 4T1 cells, MTT, 48 h
[6] = read-out: IC50 4T1, 4T1 cells, MTT, 48 h
[7] = Homo sapiens, HEp-2, 48 h, read-out: IC50 HEp2, HEp2 cells, MTT, 48 h
[8] = read-out: IC50 HEp2, HEp2 cells, MTT, 48 h

Question: Which IC50 [1, 5] does the source give for `CC(=O)O[C@@H]1C[C@H]2C(C)(C)C(=O)C=C[C@]2(C)[C@H]2CC[C@]3(C)C(=CC[C@H]3c3ccoc3)[C@@]21C` [Azadirone (1), azadirone] here?
Answer: Its IC50 is under 20 µM.

Question: And the IC50 [1, 6]?
Answer: Its IC50 is 14.4 µM.

Question: What about the IC50 ([2]; W2, read-out: IC50 W2) of the same compound?
Answer: Its IC50 is 29.6 ± 1 µM.

Question: What about the IC50 ([3]; D6, read-out: IC50 D6) of the same compound?
Answer: The IC50 was 23.4 ± 0.2 µM.

Question: And the IC50 [4, 7]?
Answer: The IC50 was under 20 µM.

Question: What about the IC50 [4, 8] of the same compound?
Answer: The IC50 was 12.8 µM.

Question: Which results are given for `CCN(CC)CCCC(C)Nc1ccnc2cc(Cl)ccc12` (stereo not shown) [Chloroquine, reference compound]?
Answer: IC50 ([2]; W2, read-out: IC50 W2 (chloroquine)): 0.108 µM; IC50 ([3]; D6, read-out: IC50 D6 (chloroquine)): 0.0077 µM; SI: selectivity index [IC50 vero/IC50 (D6)] ([3]; Table 1): 5701

Question: What does the source list for `CC(=O)O[C@H]1C[C@@H]2[C@@]3(C)CCC(=O)C(C)(C)[C@@H]3C[C@@H](O)[C@@]2(C)C2=CC[C@@H](c3ccoc3)[C@@]21C` [Mzikonone (3), mzikonone]?
Answer: IC50 [1, 5]: 38.8 ± 0.4 µM; IC50 ([2]; W2, read-out: IC50 W2): 40.5 ± 3.7 µM; IC50 ([3]; D6, read-out: IC50 D6): 36.6 ± 0.8 µM; IC50 [4, 7]: 59.3 ± 1 µM

Question: Which results are given for `C[C@H](C[C@@H](O)[C@@H]1OC1(C)C)[C@@H]1CC[C@]2(C)C3=CC[C@H]4C(C)(C)C(=O)CC[C@]4(C)[C@H]3CC[C@@]12C` [Niloticin (8), niloticin]?
Answer: IC50 [1, 5]: < 20 µM; IC50 [1, 6]: 14.5 ± 0.5 µM; IC50 ([2]; W2, read-out: IC50 W2): 77 ± 5.7 µM; IC50 ([3]; D6, read-out: IC50 D6): 48.2 ± 2.3 µM; IC50 [4, 8]: 6.9 ± 0.6 µM; IC50 ([4]; read-out: IC50 HEp2, HEp2 cells, MTT, 48 h, listed as niloticin (8)): < 20 µM
